Data on 32 compounds can be found in ChEMBL document CHEMBL1649418, “Pyrimidine derivatives as potent and selective A3 adenosine receptor antagonists” (J Med Chem, 2011).

Molecules are shown by their SMILES.

Holding throughout (format): cell-based
In one assay the target is Adenosine receptor A2a (Homo sapiens, UniProt P29274). Description: Displacement of [3H][…] from human adenosine A2A receptor expressed in human HeLa cells at 0.1 uM by liquid scintillation counting. The method, boiled down:
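Nonspecific binding was defined with 50 μM NECA. Filters were washed four times with ice-cold buffer, then counted by scintillation. Ki (Cheng–Prusoff) is mean ± SEM, n=3; % displacement at 0.1 μM is n=2.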

The target of assay [1] is T1, Adenosine receptor A1 (Homo sapiens) (UniProt P30542).
T1 sequence (whole entry): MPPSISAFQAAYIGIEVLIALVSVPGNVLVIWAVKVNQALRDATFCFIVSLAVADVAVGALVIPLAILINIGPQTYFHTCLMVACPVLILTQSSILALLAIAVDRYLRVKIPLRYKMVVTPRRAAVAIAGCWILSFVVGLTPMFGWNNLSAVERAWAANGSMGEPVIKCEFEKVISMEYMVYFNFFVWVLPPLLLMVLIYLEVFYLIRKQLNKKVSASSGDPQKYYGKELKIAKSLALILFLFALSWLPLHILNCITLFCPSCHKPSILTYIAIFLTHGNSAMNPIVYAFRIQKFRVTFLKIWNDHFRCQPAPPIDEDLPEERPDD
The assay can be described thus: Displacement of [3H]DPCPX from human adenosine A1 receptor expressed in CHO cells at 0.1 uM by liquid scintillation counting. The method, boiled down: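 Transfected CHO cell membranes (15 μg) were incubated with [3H]DPCPX at 25 °C for 60 min, with six test concentrations from 0.1 nM to 1 μM. Nonspecific binding was defined with 10 μM R-PIA. Filters were washed four times with ice-cold buffer before scintillation counting. Ki (Cheng–Prusoff) is mean ± SEM, n=3; % displacement at 0.1 μM is n=2.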

Assay [2] addresses T2, Adenosine receptor A2b (Homo sapiens) (UniProt P29275).
T2 sequence (whole entry): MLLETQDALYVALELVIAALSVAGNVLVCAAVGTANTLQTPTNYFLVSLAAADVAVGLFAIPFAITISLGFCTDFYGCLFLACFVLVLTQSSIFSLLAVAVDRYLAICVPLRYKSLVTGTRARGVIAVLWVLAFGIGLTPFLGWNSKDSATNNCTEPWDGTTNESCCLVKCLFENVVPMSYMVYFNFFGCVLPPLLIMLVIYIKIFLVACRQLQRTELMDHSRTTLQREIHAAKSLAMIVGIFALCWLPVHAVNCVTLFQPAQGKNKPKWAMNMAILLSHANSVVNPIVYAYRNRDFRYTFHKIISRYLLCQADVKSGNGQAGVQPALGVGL
Description: Displacement of [3H]DPCPX from human adenosine A2B receptor expressed in HEK293 cells at 0.1 uM by liquid scintillation counting. The method, boiled down:
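HEK-293 membranes (18 μg) were incubated with [3H]DPCPX (35 nM) at 25 °C for 30 min, with six concentrations from 0.1 nM to 1 μM. Nonspecific binding was defined with 400 μM NECA. Filters were washed six times with ice-cold buffer and counted by scintillation. Ki (Cheng–Prusoff) is mean ± SEM, n=3; % displacement at 0.1 μM is n=2.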

In assay [3] the target is T3, Adenosine receptor A3 (Homo sapiens) (UniProt P0DMS8).
T3 sequence (whole entry): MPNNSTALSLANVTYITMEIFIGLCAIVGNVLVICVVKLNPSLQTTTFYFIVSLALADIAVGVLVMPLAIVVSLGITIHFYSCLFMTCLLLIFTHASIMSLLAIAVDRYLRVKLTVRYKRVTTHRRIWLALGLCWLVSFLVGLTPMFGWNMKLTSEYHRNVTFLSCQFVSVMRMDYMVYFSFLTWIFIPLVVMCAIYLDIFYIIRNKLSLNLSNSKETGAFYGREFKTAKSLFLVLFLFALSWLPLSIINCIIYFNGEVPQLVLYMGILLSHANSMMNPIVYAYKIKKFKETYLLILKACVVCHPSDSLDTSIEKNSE
Description: Displacement of [3H]NECA from human adenosine A3 receptor expressed in human HeLa cells at 0.1 uM by liquid scintillation counting. The method, boiled down:
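HeLa membranes (90 μg) carrying hA3AR were incubated with [3H]NECA (30 nM) at 25 °C for 180 min, with six concentrations from 0.1 nM to 1 μM. Nonspecific binding was defined with 100 μM R-PIA. Filters were washed six times and counted by scintillation. Ki (Cheng–Prusoff) is mean ± SEM, n=3; % displacement at 0.1 μM is n=2.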

Sequence of Adenosine receptor A2a (P29274 whole entry): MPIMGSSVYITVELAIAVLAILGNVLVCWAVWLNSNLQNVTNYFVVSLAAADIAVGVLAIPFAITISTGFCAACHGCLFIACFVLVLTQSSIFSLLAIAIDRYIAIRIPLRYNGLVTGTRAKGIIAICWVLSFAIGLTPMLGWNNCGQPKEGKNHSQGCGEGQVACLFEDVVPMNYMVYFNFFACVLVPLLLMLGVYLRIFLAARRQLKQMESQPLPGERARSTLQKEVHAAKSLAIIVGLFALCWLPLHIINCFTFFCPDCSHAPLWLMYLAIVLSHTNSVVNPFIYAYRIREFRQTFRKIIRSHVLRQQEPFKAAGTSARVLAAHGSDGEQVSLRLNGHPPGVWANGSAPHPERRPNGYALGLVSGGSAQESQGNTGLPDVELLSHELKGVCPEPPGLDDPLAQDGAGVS

Take `CC(=O)Nc1nc(-c2ccc(Cl)cc2)cc(-c2ccc(Cl)cc2)n1`: the inhibition at Adenosine receptor A2a is 2%; in assay [1], 2%; in assay [2] it was 1%; in assay [3] it was 1%.

For the compound `CCCC(=O)Nc1nc(/C=C/c2ccccc2)cc(/C=C/c2ccccc2)n1`, the inhibition on Adenosine receptor A2a was found to be 3%; in assay [1], 1%; in assay [2], 2%; in assay [3] it was 12%.

As to `CCCC(=O)Nc1nc(-c2ccc(C(F)(F)F)cc2)cc(-c2ccc(C(F)(F)F)cc2)n1`, the inhibition turned out to be 2% on Adenosine receptor A2a, 1% in assay [1], 13% in assay [2] and 2% in assay [3].

For the compound `CC(=O)Nc1nc(-c2ccc(C(C)=O)cc2)cc(-c2ccc(C(C)=O)cc2)n1`, the inhibition came out at 8% on Adenosine receptor A2a, 7% in assay [1], 14% in assay [2] and 2% in assay [3].

For `CCCC(=O)Nc1cc(-c2ccc(C(F)(F)F)cc2)nc(-c2ccc(C(F)(F)F)cc2)n1`, the inhibition amounted to 1% at Adenosine receptor A2a, 3% in assay [1], 6% in assay [2] and 12% in assay [3].

`CCC(=O)Nc1nc(-c2ccc(OC)cc2)cc(-c2ccc(OC)cc2)n1`: the inhibition came out at 1% at Adenosine receptor A2a, 2% in assay [1], 8% in assay [2] and 13% in assay [3].

For the compound `CCC(=O)Nc1nc(-c2ccc(F)cc2)cc(-c2ccc(F)cc2)n1`, the inhibition at Adenosine receptor A2a stood at 3%; in assay [1], 14%; in assay [2] it was 1%; in assay [3] it was 22%.

For `CC(=O)Nc1nc(-c2ccco2)cc(-c2ccco2)n1`, the inhibition at Adenosine receptor A2a is 19%; in assay [1] it was 1%; in assay [2], 11%; in assay [3], 9%.

Turning to `CC(=O)Nc1nc(-c2ccccc2)cc(-c2ccccc2)n1`, the inhibition is 11% at Adenosine receptor A2a, 17% in assay [1], 6% in assay [2] and 13% in assay [3].

Turning to `CCCC(=O)Nc1cc(-c2ccc(SC)cc2)nc(-c2ccc(SC)cc2)n1`, the inhibition at Adenosine receptor A2a was 2%; in assay [1], 3%; in assay [2] it was 1%; in assay [3], 12%.

For the compound `CCC(=O)Nc1nc(-c2ccoc2)cc(-c2ccoc2)n1`, the inhibition is 2% on Adenosine receptor A2a, 3% in assay [1], 11% in assay [2] and 16% in assay [3].

On to `CSc1ccc(-c2cc(-c3ccc(SC)cc3)nc(NC(C)=O)n2)cc1`, for which the inhibition at Adenosine receptor A2a worked out at 1%; in assay [1], 1%; in assay [2] it was 2%; in assay [3], 14%.

With `CCC(=O)Nc1nc(-c2ccc(OC)cc2OC)cc(-c2ccc(OC)cc2OC)n1`, the inhibition at Adenosine receptor A2a is 14%; in assay [1], 3%; in assay [2], 3%; in assay [3] it was 17%.

`CCCC(=O)Nc1nc(-c2ccco2)cc(-c2ccco2)n1`: the inhibition on Adenosine receptor A2a was 23%; in assay [1], 17%; in assay [2], 15%; in assay [3], 1%.

For `COc1ccc(-c2cc(-c3ccc(OC)cc3)nc(NC(C)=O)n2)cc1`, the inhibition on Adenosine receptor A2a was found to be 7%; in assay [1] it was 1%; in assay [2], 1%; in assay [3], 20%.

As for `CCCC(=O)Nc1nc(-c2ccc(Cl)cc2)cc(-c2ccc(Cl)cc2)n1`, the inhibition on Adenosine receptor A2a was found to be 3%; in assay [1], 1%; in assay [2], 1%; in assay [3] it was 17%.

On to `CCCC(=O)Nc1nc(-c2ccc(F)cc2)cc(-c2ccc(F)cc2)n1`, for which the inhibition on Adenosine receptor A2a came to 5%; in assay [1] it was 18%; in assay [2], 2%; in assay [3] it was 27%.

Regarding `CCCC(=O)Nc1nc(-c2ccc(OC)cc2OC)cc(-c2ccc(OC)cc2OC)n1`, the inhibition on Adenosine receptor A2a is 16%; in assay [1] it was 14%; in assay [2], 15%; in assay [3] it was 1%.

With `COc1ccccc1-c1cc(-c2ccccc2OC)nc(NC(C)=O)n1`, the inhibition on Adenosine receptor A2a is 10%; in assay [1], 4%; in assay [2], 1%; in assay [3] it was 2%.

In the case of `CC(=O)Nc1nc(-c2ccc(C(F)(F)F)cc2)cc(-c2ccc(C(F)(F)F)cc2)n1`, the inhibition on Adenosine receptor A2a amounted to 1%; in assay [1], 2%; in assay [2] it was 2%; in assay [3] it was 10%.

For `CCC(=O)Nc1nc(-c2ccc(Cl)cc2)cc(-c2ccc(Cl)cc2)n1`, the inhibition at Adenosine receptor A2a turned out to be 11%; in assay [1], 1%; in assay [2], 2%; in assay [3], 14%.

With `CC(=O)Nc1nc(-c2ccoc2)cc(-c2ccoc2)n1`, the inhibition (at Adenosine receptor A2a; in assay [1]; in assay [2]; in assay [3]) was 1% in each case.

Take `CC(=O)Nc1nc(-c2cccs2)cc(-c2cccs2)n1`: the inhibition at Adenosine receptor A2a is 5%; in assay [1], 2%; in assay [2], 3%; in assay [3], 21%.

For the compound `CC(=O)Nc1nc(-c2ccsc2)cc(-c2ccsc2)n1`, the inhibition at Adenosine receptor A2a amounted to 2%; in assay [1], 2%; in assay [2], 1%; in assay [3] it was 1%.

Turning to `CCCC(=O)Nc1nc(-c2ccoc2)cc(-c2ccoc2)n1`, the inhibition on Adenosine receptor A2a was 17%; in assay [1], 11%; in assay [2], 0%; in assay [3] it was 21%.

Turning to `COc1ccc(-c2cc(-c3ccc(OC)cc3OC)nc(NC(C)=O)n2)c(OC)c1`, the inhibition at Adenosine receptor A2a amounted to 2%; in assay [1], 1%; in assay [2] it was 1%; in assay [3], 9%.

In the case of `CCCC(=O)Nc1nc(-c2ccc(OC)cc2)cc(-c2ccc(OC)cc2)n1`, the inhibition at Adenosine receptor A2a is 24%; in assay [1], 2%; in assay [2] it was 9%; in assay [3], 15%.

On to `CCC(=O)Nc1nc(-c2ccc(C(C)=O)cc2)cc(-c2ccc(C(C)=O)cc2)n1`, for which the inhibition on Adenosine receptor A2a was 12%; in assay [1], 1%; in assay [2], 1%; in assay [3] it was 17%.

For the compound `CCC(=O)Nc1nc(-c2cccs2)cc(-c2cccs2)n1`, the inhibition on Adenosine receptor A2a turned out to be 25%; in assay [1] it was 24%; in assay [2], 2%; in assay [3], 21%.

For `CCC(=O)Nc1cc(-c2ccc(C(F)(F)F)cc2)nc(-c2ccc(C(F)(F)F)cc2)n1`, the inhibition was found to be 17% on Adenosine receptor A2a, 3% in assay [1], 8% in assay [2] and 12% in assay [3].

Take `CCCC(=O)Nc1nc(-c2ccc(C(C)=O)cc2)cc(-c2ccc(C(C)=O)cc2)n1`: the inhibition at Adenosine receptor A2a is 14%; in assay [1] it was 7%; in assay [2], 2%; in assay [3], 22%.

Regarding `CCCC(=O)Nc1cc(/C=C/c2ccccc2)nc(/C=C/c2ccccc2)n1`, the inhibition turned out to be 1% at Adenosine receptor A2a, 1% in assay [1], 8% in assay [2] and 25% in assay [3].
